The text below walks through data of publication PMC7498667 (Neoplasia (New York, N.Y.), 2020).

For data set [1], the system named is AR+/ER−/PR− breast cancer. Particulars: cited from earlier work.
Data set [2] deals with MDA-MB-453, HCC1428 and MCF-7 cells. Put plainly: Apoptosis analysis by flow cytometry. The settings on record: 10 µM, 3-day treatment. Type of data set: cell-based, human. The essentials:
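MDA-MB-453, HCC1428 and MCF-7 cells were treated for 72 h with a concentration range of test compound, with AR antagonist comparators at 10 µM. For the time course, MDA-MB-453 and HCC1428 cells received 1 µM. Cells were washed in cold PBS, stained with an apoptosis detection kit and analysed by flow cytometry for percent live and apoptotic cells. Data are mean ± SEM, n=3.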
Background: Flow cytometry measures light scatter and fluorescence of single cells or particles in a stream.

The subject of data set [3] is caspase-8, −9, −3, and −7 and PARP. Put plainly: Cleavage of caspases and PARP, Western blot. In kind it is cell-based, human. The settings on record: 1 or 10 µM, MDA-MB-453 and HCC1428, 48 h. In outline: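 MDA-MB-453 and HCC1428 cells were exposed to a concentration range of test compound for 48 h. Cells were lysed in RIPA with protease and phosphatase inhibitors for 30 min on ice. Lysates were run on SDS-PAGE and transferred to PVDF. Membranes were blocked in 5% milk in TBST, probed with primary antibodies for cleaved caspases and PARP overnight at 4 °C and with HRP secondary, then developed by ECL.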

Data set [4] relates to MDA-MB-453 xenograft tumor. As to the kind of experiment: Antitumor efficacy in MDA-MB-453 xenograft tumor model. Particulars: enzalutamide 50 mg/kg IP dose. Type of data set: in vivo, mice. In outline: (§1)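 Male CB.17 SCID mice were implanted s.c. with 5 × 10^6 MDA-MB-453 cells in 5 mg/ml Matrigel. At a mean tumour volume of 100 mm3, mice were randomised by tumour size. Test compound or vehicle (20% PEG400 + 6% Cremophor EL + 74% PBS) was given i.p. daily. Tumours and body weights were measured twice weekly, with volume = length × width²/2. Data are mean ± SEM, n=8.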

Data set [5] relates to MDA-MB-453, HCC1428 and MCF-7 cells. As to the kind of experiment: Cell cycle analysis by flow cytometry. In kind it is cell-based, human. The settings on record: 10 µM, 72 h. The essentials:
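MDA-MB-453, HCC1428 and MCF-7 cells were treated for 72 h with a concentration range of test compound (AR antagonist comparators at 10 µM), or with 1 µM over a time course. Cells were fixed in 70% ethanol overnight at 4 °C, stained with propidium iodide plus 0.2 mg/ml RNase A for 30 min at room temperature, and cell-cycle distribution was measured by flow cytometry. Data are mean ± SEM.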

Data set [6] relates to metastatic AR+, TNBCs. The settings on record: phase 2, metastatic AR+ TNBC; cited from earlier work.
For data set [7], the system named is 5 AR+ breast cancer cell lines. As to the kind of experiment: Cell growth inhibition, WST-8 assay, statements for the whole panel. Type of data set: cell-based, human. Particulars: concentrations up to 10 µM, 5 AR+ cell lines.
Data set [8] in a line: Animal weight and signs of toxicity in efficacy experiment. Type of data set: in vivo. Particulars: entire efficacy experiment, MDA-MB-453 xenograft mice. In outline: as §1
Data set [9] deals with AR protein. Type of data set: cell-based, human. Particulars: MDA-MB-453 cells, combination with ARD-61 for 24 h.

Take `CC(O)(CS(=O)(=O)c1ccc(F)cc1)C(=O)Nc1ccc(C#N)c(C(F)(F)F)c1` (stereo not shown) [Bicalutamide]: in data set [1], the “Clinical benefit ratio (CBR)” value was 19% and the Toxicity result is “minimal toxicity”.
In the case of `CNC(=O)c1ccc(N2C(=S)N(c3ccc(C#N)c(C(F)(F)F)c3)C(=O)C2(C)C)cc1F` [Enzalutamide], the Apoptosis induction result in [2] is recorded as “minimal apoptosis”. Also, in data set [3], the “Effect on cleavage of caspase-8, −9, −3, −7 and PARP” value was “minimal effect”. Moreover, the Antitumor activity result in [4] is “very similar with that of ARD-61 at 25 mg/kg”. Further, the “Effect on cell cycle (G2/M arrest)” value in data set [5] was “minimal effect”. The Progression-free survival result in [6] is recorded as “significant improvement”. Besides, the “Inhibition of cell growth” value in data set [7] is “minimal activity”. Moreover, the “Animal weight loss or other signs of toxicity” value in [8] is listed as “No animal weight loss or other signs of toxicity”.
`C[C@]1(O)CC[C@H]2[C@@H]3CCC4=CC(=O)CCC4=C3C=C[C@@]21C` [R1881, metribolone]: the “Effect on AR depletion induced by ARD-61” value in data set [9] is “effectively block”.
